In ChEMBL document CHEMBL1121392, “Synthesis and antiarrhythmic properties of some 5-benzamido-2-methyl-trans-decahydroisoquinolines” (J Med Chem, 1980):

Experiments:
[1] = Compound was evaluated for acute toxicity (24 h) in female roswell park white mice given intraperitoneally; assay type: organism-based; conditions: mouse, in vivo, ip
How it was run: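 Female Roswell Park (ICR) mice, about 15–25 g, dosed intraperitoneally in groups of at least ten. At least three dose levels were spaced logarithmically at intervals of 0.1 or less. Deaths were scored at 24 h.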

Mus musculus = species on record: Mus musculus; assay: Antiarrhythmic potency in female roswell park white mice using chloroform-induced ventricular fibrillation assay; assay type: functional; conditions: Heart
[2] = Ratio of lethal dose to that of effective dose in mice; assay type: ADME, organism-based; conditions: mouse, in vivo

With `CN1CCC2C(CCCC2NC(=O)c2ccc(Cl)cc2)C1` (stereo not given) the LD50 at 24 h [1] was 929 µmol/kg, the ED50 (Mus musculus) was 49 µmol/kg and the therapeutic index (LD50/ED50) [2] was 19.
For `CN1CCC2C(CCCC2NC(=O)c2ccc([N+](=O)[O-])cc2)C1` (stereo not given), the LD50 at 24 h [1] was 1100 µmol/kg, the ED50 (Mus musculus) was 95 µmol/kg and the therapeutic index (LD50/ED50) [2] was 11.7.
In the case of `CN1CCC2C(CCCC2NC(=O)c2ccc(F)cc2)C1` (stereo not given), the LD50 at 24 h [1] was 992 µmol/kg, the ED50 (Mus musculus) was 110 µmol/kg and the therapeutic index (LD50/ED50) [2] was 9.
Molecule `CN1CCC2C(CCCC2NC(=O)c2ccccc2)C1` (stereo not given) has an LD50 at 24 h [1] of 866 µmol/kg, an ED50 (Mus musculus) of 101 µmol/kg and a therapeutic index (LD50/ED50) [2] of 8.58.
`CN1CCC2C(CCCC2NC(=O)c2ccc(C(F)(F)F)cc2)C1` (stereo not given) gave an LD50 at 24 h [1] of 661 µmol/kg, an ED50 (Mus musculus) of 48 µmol/kg and a therapeutic index (LD50/ED50) [2] of 13.6.
In the case of `CN1CCC2C(CCCC2NC(=O)c2ccc(Cl)cc2Cl)C1` (stereo not given), the LD50 at 24 h [1] was 624 µmol/kg, the ED50 (Mus musculus) was 88 µmol/kg and the therapeutic index (LD50/ED50) [2] was 7.1.
For `COc1ccc(C(=O)NC2CCCC3CN(C)CCC32)cc1` (stereo not given), the LD50 at 24 h [1] was 1140 µmol/kg, the ED50 (Mus musculus) was 109 µmol/kg and the therapeutic index (LD50/ED50) [2] was 10.4.
`COc1cc(C(=O)NC2CCCC3CN(C)CCC32)cc(OC)c1OC` (stereo not given) showed an LD50 at 24 h [1] of 610 µmol/kg, an ED50 (Mus musculus) of 25 µmol/kg and a therapeutic index (LD50/ED50) [2] of 24.
`C=C[C@H]1CN2CC[C@H]1C[C@@H]2[C@@H](O)c1ccnc2ccc(OC)cc12` [QUINIDINE] gave an LD50 at 24 h [1] of 524 µmol/kg and an ED50 (Mus musculus) of 122 µmol/kg.
Work on `Cc1ccc(C(=O)NC2CCCC3CN(C)CCC32)cc1` (stereo not given) yielded an LD50 at 24 h [1] of 803 µmol/kg, an ED50 (Mus musculus) of 110 µmol/kg and a therapeutic index (LD50/ED50) [2] of 7.3.
In the case of `CN1CCC2C(CCCC2NC(=O)c2cccc(Cl)c2)C1` (stereo not given), the LD50 at 24 h [1] was 613 µmol/kg, the ED50 (Mus musculus) was 73 µmol/kg and the therapeutic index (LD50/ED50) [2] was 8.36.
Molecule `CN1CCC2C(CCCC2NC(=O)c2ccc(Cl)c(Cl)c2)C1` (stereo not given) has an LD50 at 24 h [1] of 630 µmol/kg, an ED50 (Mus musculus) of 32 µmol/kg and a therapeutic index (LD50/ED50) [2] of 19.6.
